Source: PubChem BioAssay (several laboratories)
Wee1 stabilizer – Wee1 degradation inhibitors, primary screen, cell-based, HeLa, Wee1K328M-luciferase, luminescence; HeLa Luc-Wee1K328M stability; 100% = proteasome inhibitor MG132 effect; actives 1.2% (n = 220,000); reporter increase, % at 5 µM; Wee1-like protein kinase (Homo sapiens), P30291;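 active = activation above the mean of all tested compounds plus 3 SD, set per screening run, cut at about 8.8% in these data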;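 note: cells exposed to compound for 20 h before luminescence read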
Target sequence (P30291 whole entry K328M): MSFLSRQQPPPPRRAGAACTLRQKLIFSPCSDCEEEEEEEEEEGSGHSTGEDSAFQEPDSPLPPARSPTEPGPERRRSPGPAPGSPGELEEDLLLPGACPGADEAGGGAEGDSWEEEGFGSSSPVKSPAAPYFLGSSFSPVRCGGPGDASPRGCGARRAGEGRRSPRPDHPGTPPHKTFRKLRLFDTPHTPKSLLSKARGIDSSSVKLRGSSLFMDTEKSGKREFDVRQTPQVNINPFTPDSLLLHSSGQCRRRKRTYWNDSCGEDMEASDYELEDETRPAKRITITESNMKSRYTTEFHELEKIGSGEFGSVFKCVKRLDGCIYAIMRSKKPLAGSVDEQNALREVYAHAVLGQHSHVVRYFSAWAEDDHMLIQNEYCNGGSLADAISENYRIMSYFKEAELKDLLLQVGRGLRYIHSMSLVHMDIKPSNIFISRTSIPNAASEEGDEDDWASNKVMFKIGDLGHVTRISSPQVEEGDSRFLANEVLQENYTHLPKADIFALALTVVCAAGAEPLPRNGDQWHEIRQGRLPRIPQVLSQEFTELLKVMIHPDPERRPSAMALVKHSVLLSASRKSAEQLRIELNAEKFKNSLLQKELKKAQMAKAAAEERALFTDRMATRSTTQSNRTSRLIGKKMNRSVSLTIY
CHOP inh – inhibitors of CHOP promoter induction, primary screen, cell-based, unfolded protein response, luciferase reporter. inhibition, % at 10 µM. actives 3.8% (n = 220,000). AID 2732, 2010. CHO-K1 CHOP-promoter luciferase, tunicamycin-induced, 15-18 h;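 active = compounds that reduced the stress-induced luciferase reporter signal by more than about 70% of percent inhibition, limit read from the data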
PKD1 kinase inh – inhibitors of human PKD1 kinase, biochemical, fluorescence polarization | PKD1 kinase fluorescence polarization assay | inhibition, % (test concentration not listed) | AID 797, 2007 | actives 0.056% (n = 200,000) | Serine/threonine-protein kinase D1 (Homo sapiens), Q15139
Rad51 HR inh – human RAD51 strand exchange inhibitors, primary screen, biochemical, fluorescence; DNA repair protein RAD51 homolog 1 (Homo sapiens), Q06609; hRad51 DNA strand exchange, fluorescence dequenching; inhibition, % at 10 µM; actives 0.085% (n = 200,000); AID 1385, 2008;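 active = inhibition above 40% at the single screening dose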
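System: human Rad51 nucleoprotein filaments preassembled on unlabelled ssDNA. Reagent: labelled 47-mer dsDNA for strand exchange. Schedule: 30-min compound preincubation and 15-min exchange, both room temperature. Measured by: FRET fluorescence dequenching, excitation 485 nm, emission 520 nm. Read-out: Fluorescence-based percent inhibition, control- and blank-normalised. Benchmarks: plate controls and plate blanks.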
Arbovirus inh – antivirals against arbovirus infection, primary screen, cell-based, full library, 10K replicate subset; arbovirus infection cell-based antiviral screen; inhibition, % at 10 µM; actives 0.37% (n = 200,000); AID 1251, 2008; in the data active = inhibition above about 30%
L major viab – Leishmania major promastigote growth inhibition, primary screen. Leishmania major promastigotes, resazurin fluorescence viability. inhibition, % at 10 µM. actives 9% (n = 200,000);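 note: promastigotes grown with compound for 44 hours at 28 °C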
Hits are given with their value; 0 = inactive; - = no result shown. Most compounds without a hit are left out; they make up all but 12% or so of the library. Cut-off read from the data, not from the text of the source, unless noted: active = inhibition above about 50%; inactive = the rest.

SMILES	Wee1 stabilizer	CHOP inh	PKD1 kinase inh	Rad51 HR inh	Arbovirus inh	L major viab
Cc1ccc(C)c(NC(=O)CN(C)C(=O)c2nn(C)c(=O)c3ccccc23)c1	0	0	0	0	0	0
CC(C)c1ccccc1NC(=S)NC(C)c1ccccc1 (stereo not drawn)	0	0	0	0	0	97.4
CCc1[nH]nc2c1C(c1ccsc1)C(C#N)=C(N)O2 (stereo not drawn)	0	0	0	0	0	0
N#CC1=C(SCc2ccccc2)NC(=O)CC1c1ccc(O)cc1 (stereo not drawn)	0	0	0	0	0	0
CC(=O)Nc1cc(O)cc(O)c1	0	0	-	0	-	-
NC(=O)c1nc(C2CCCCC2)nc2c1[nH]c(=O)n2-c1ccc(F)cc1	0	89	0	-	0	54
CCn1c(SCC(=O)NNC(=O)c2ccc(OC)cc2)nnc1-c1cccnc1	0	0	0	0	0	0
COc1ccc(C(=O)Nc2cc(C(=O)c3ccccc3)c(C)oc2=O)cc1	0	0	0	0	0	0
Cc1ccc(C=C2C(Cl)=C(Cl)C(Cl)=C2Cl)cc1	0	107	-	0	-	-
Cc1ccc2nc(C(C)O)[nH]c2c1 (stereo not drawn)	9.5	0	0	0	0	0
O=C(NCC(c1cccnc1)N1CCN(c2ccc(F)cc2)CC1)C1CCCCC1 (stereo not drawn)	0	0	0	0	0	74
CSc1ccccc1NC(=O)CN(c1cc(C)cc(C)c1)S(C)(=O)=O	0	0	0	0	0	0
COc1ccc(NC(=S)NCCc2c(C)[nH]c3ccc(OC)cc23)cc1	0	0	0	0	0	62
Cc1ccccc1OCCCCCNCCO	0	0	0	0	0	61.7
c1ccc2c(c1)nc(Nc1ccc3c(c1)OCO3)c1nnnn12	0	0	0	0	0	0
COC(=O)c1ccccc1OCCN1CCCCCC1	0	0	0	0	0	0
O=C(C1CCCN(Cc2ccccc2F)C1)N1CCc2ccccc2C1 (stereo not drawn)	0	0	-	-	-	-
Cc1ccc(C(=O)NC(=S)NCCCN2CCOCC2)cc1	0	0	0	0	0	64.6
COc1ccc(CC(=O)Nc2nc(-c3cccc([N+](=O)[O-])c3)cs2)cc1	10	80	0	0	0	62
CCOc1ccc2nc(SC3CC(=O)N(c4cccc(OC)c4)C3=O)sc2c1 (stereo not drawn)	9.1	0	0	0	0	0
O=C(NC(=S)NCCCN1CCOCC1)c1ccc(Br)cc1	0	0	0	-	0	85.6
CCC(=O)Nc1cc(C(=O)OCc2ccc(C(=O)Oc3ccccc3)cc2)ccc1C	0	0	0	-	0	0
Cc1ccc(-c2csc(N3CCC(C(N)=O)(N4CCCCC4)CC3)n2)cc1	0	82	0	0	0	0
COc1cc(C#CC#CCN2CCCCC2)ccc1O	0	0	0	0	0	86.3
O=C(/C=C/c1cccc(Cl)c1)NCc1ccncc1	0	0	0	0	0	0
SMILES	Wee1 stabilizer	CHOP inh	PKD1 kinase inh	Rad51 HR inh	Arbovirus inh	L major viab
Cc1nn(Cc2ccccc2)c(Cl)c1/C=C/C(=O)OCC(=O)N1CCCC1=O	0	0	0	0	0	0
COc1ccc(C(=O)NCC(c2cccnc2)N2CCN(c3ccc(F)cc3)CC2)cc1OC (stereo not drawn)	0	0	0	0	0	97
CCC(c1nnnn1CCc1ccccc1)N(Cc1ccco1)Cc1cc2c(C)ccc(C)c2[nH]c1=O (stereo not drawn)	0	90.2	0	0	0	87.0
Cc1[nH]c2ccccc2c1CCN(Cc1cccnc1)C(=S)Nc1ccc(F)cc1	0	0	0	0	0	100
COc1cccc(Nc2nc(NCCO)c3ccccc3n2)c1	0	0	0	0	0	100.5
COc1cc(/C=C/C(=O)OCC(=O)N2CCC(Cc3ccccc3)CC2)ccc1O	0	0	0	-	0	0
Cc1nn(C)c(Cl)c1C(=O)NCC(=O)NCc1ccccc1	0	0	0	42	0	0
O=C(C[n+]1cc(-c2ccc(F)cc2)n2c1CCC2)Nc1nc(-c2ccccc2)cs1	0	0	0	0	0	81
Cc1c(Cl)cccc1NC(=O)Nc1ccccc1C(N)=O	0	0	0	-	0	0
O=C(O)c1cc(-c2c[nH]c3ccccc23)nc2cc3ccccc3cc12	0	0	-	0	-	-
O=C(/C=C/c1ccc(F)cc1)NC(=S)N1CCCCC1c1cccnc1 (stereo not drawn)	0	0	-	0	-	-
CCNC(=O)CCCOc1ccc(Cl)cc1Cl	0	0	0	0	0	0
Cc1nn(Cc2ccccc2Cl)c(Cl)c1/C=C/C(=O)OCC(=O)NC(N)=O	0	0	0	0	0	0
Cc1noc(C)c1S(=O)(=O)N1CCC(C(=O)N(C)Cc2ccccc2)CC1	0	0	0	0	0	0
CCOC(=O)c1sc(NC(=O)CSc2nnnn2-c2ccccc2)nc1C	0	85	0	0	0	0
CCCCN(CC)CCCNC(=S)Nc1ccc2nc(N3CCN(C)CC3)cc(C)c2c1	0	0	0	0	0	56
COC(=O)C1=C(N)OC2=C(C(=O)CC(C)(C)C2)C1c1cccnc1 (stereo not drawn)	0	0	0	0	0	50
Cc1nn(-c2ccccc2)c(C)c1/C=N/n1c(-c2ccc(C(C)(C)C)cc2)n[nH]c1=S	0	84	0	0	0	0
C#CCSc1nc2[nH]ncc2c(=O)[nH]1	0	0	0	0	0	53
O=C(O)c1ccc2c(c1)SC1=NS(=O)(=O)CCN12	0	0	-	0	-	-
COc1ccc(N=Cc2c(O)n(-c3cccc(C)n3)c(=O)c3ccccc23)c(OC)c1	0	0	-	0	-	-
COc1cccc(CC2(CO)CCCN(Cc3cn(C)c4ccccc34)C2)c1 (stereo not drawn)	0	0	0	0	0	0
CCCCCN(C(=O)CN1CCC(Cc2ccccc2)CC1)c1c(N)n(CCCC)c(=O)[nH]c1=O	0	0	0	0	0	0
Nc1ccccc1SCc1ccccc1	0	0	0	0	0	0
CN1CCC(N2CCN(c3cccc(C(F)(F)F)c3)CC2)CC1	0	0	0	0	0	100
COc1ccc(Cn2cccc(NC(=O)Nc3cccc(C#N)c3)c2=O)cc1	0	0	0	0	0	0
CC(C)(C)c1ccc(C(=O)NCC(=O)OCC(=O)Nc2nc(-c3ccc(F)cc3)cs2)cc1	0	73	0	0	0	0
CC(C)CC(CO)N1CCN(C(=O)c2ccc(Cl)cc2)CCC1=O (stereo not drawn)	-	-	-	0	-	-
CC(C)(C)c1csc(NC(=O)c2cccs2)n1	0	71	0	0	0	0
C[C@@H]1CC=C[C@H]2[C@H]1C(=O)N(Cc1ccccc1)[C@H]2c1ccc(F)c(/C=C/c2ccccc2)c1	-	0	-	0	-	-
